Compounds with a hit are over-represented: about 2% of the library has one in this group of screens.
CDK5 inh = inhibitors of human CDK5/p35 kinase | inhibition, % at 10 µM | Recombinant CDK5/p35, ADP-Glo luminescence, 60 min | AID 488839 | Q00535+Q15078 | 330,000 tested, 0.01% active;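 active = highest replicate inhibition of at least 50% and at least 75% of replicates reaching 50%; inconclusive = only one of the two criteria met; inactive = both criteria failed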
dFosB act-1 = mouse delta FosB homodimer activation | AID 493131 | activation, % at 25 µM | purified delta FosB, TAMRA-CDK5 oligo fluorescence polarization; percent of positive-control signal above neutral wells | P13346 | 340,000 tested, 0.99% active;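 active = mean activation above about 17%, with every replicate also reaching it, limit read from the data, passing the limit was not always enough; inconclusive = only one of the two conditions met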
Target sequence (P13346 whole entry, looked up): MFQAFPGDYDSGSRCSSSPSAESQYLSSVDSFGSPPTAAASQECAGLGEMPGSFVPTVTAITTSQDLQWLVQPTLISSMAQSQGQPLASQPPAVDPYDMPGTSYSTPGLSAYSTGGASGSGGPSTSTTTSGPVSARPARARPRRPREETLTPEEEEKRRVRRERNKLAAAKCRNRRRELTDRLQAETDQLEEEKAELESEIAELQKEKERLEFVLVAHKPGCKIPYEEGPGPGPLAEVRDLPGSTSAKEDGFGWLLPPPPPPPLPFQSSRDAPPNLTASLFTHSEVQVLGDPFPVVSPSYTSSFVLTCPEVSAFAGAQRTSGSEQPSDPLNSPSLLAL
SR-BI DiI inh = blocks mouse SR-BI lipid uptake from DiI-HDL; 320,000 tested, 0.96% active; inhibition, % at 12.5 µM; Q61009; ldlA[mSR-BI] CHO cells, DiI-HDL uptake fluorescence, 3 h;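 active = mean replicate inhibition of at least 70% and a set share of replicates each scoring 70 or more; inconclusive = meets just one of the two criteria; inactive = fails both criteria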
SR-BI DiI-HDL act = enhances SR-BI lipid uptake from DiI-HDL | 320,000 tested, 0.096% active | CHO ldlA[mSR-BI] cells, DiI-HDL uptake fluorescence, 3 h; 100 = double the neutral-control signal | activation, % at 12.5 µM;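 active = mean replicate activation of at least 60% and every replicate at or above 60%; inconclusive = mean or all-replicate condition met, but not both; inactive = mean below 60% and not all replicates reaching 60%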
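Test system: SR-BI-overexpressing, LDLR-lacking CHO cells. Measured by: DiI fluorescence, bottom read. Medium: Ham's F12 with 0.5% BSA, HEPES 25 mM, pH 7.4. Timing: 3 h uptake period with compound, 37 °C.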
dFosB act-2 = delta FosB (mouse) homodimer activation | shares compounds with dFosB act-1 | purified delta FosB, TAMRA-CDK5 oligo fluorescence polarization; normalised: neutral wells 0, positive control 100 | 2,400 tested, under 10 active | AID 588690 | activation, % at 24.9 µM;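 active = highest replicate activation at or above 34% and every replicate reaching that threshold; inconclusive = meets only one of the two criteria; inactive = meets neither criterion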;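 also: higher polarization means more probe DNA bound by delta FosB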
Of the large screens only hits and unclear results are named; the others gave an inactive call (follow-up assays come after a bar, where shown).

Cc1c(-c2nc(N)nc(Nc3ccc(F)cc3)n2)oc2ccccc12	dFosB act-1 71 | dFosB act-2 inactive
CC(=O)C1=C(O)C(=O)N(c2ccc(Br)cc2)C1c1ccc(Br)cc1 (stereo not drawn)	none
COc1ccc(S(=O)(=O)N2CCCCCC2)cc1C(=O)Nc1ccccn1	none
CCCCCCCC(=O)Nc1ccc(C(=O)N/N=C/c2cccc([N+](=O)[O-])c2)cc1	dFosB act-1 20, SR-BI DiI inh 87 | dFosB act-2 inactive
S=C1Nc2ccccc2Sc2ccc(Cl)cc21	dFosB act-1 34 | dFosB act-2 inactive
Cn1nc(C(=O)Nc2cccc(Cl)c2)cc1C(=O)Nc1cccc(Cl)c1	dFosB act-1 33 | dFosB act-2 inactive
CCOC(=O)c1ccc(-n2cccc2/C=C2\NC(=O)NC2=O)cc1	dFosB act-1 30 | dFosB act-2 inactive
COc1ccc(CN(CC(=O)NC2CCCC2)C(=O)CN2C(=O)COc3ccccc32)cc1	none
COCC1COS(=O)(=O)NC1(C)C (stereo not drawn)	none
Cc1ccnc(NS(=O)(=O)c2ccc(NC(=O)c3ccccc3F)cc2)n1	none
CN(c1ccccc1)S(=O)(=O)c1ccc(Cl)c(C(=O)Nc2nc3ccccc3[nH]2)c1	none
Cc1ccc(NC(=O)CSc2nc3nc(C)c(Br)cc3[nH]2)cc1F	dFosB act-1 57 | dFosB act-2 inactive
O=C(Nc1cc(N2CCOCC2)ncn1)NC1(C(F)(F)F)Oc2ccccc2O1	dFosB act-1 33 | dFosB act-2 inactive
CC1CCN(CCCn2c(=S)[nH]c3c(sc4ccccc43)c2=O)CC1	none
O=C(NCc1ccccn1)c1c(-c2ccccc2)sc2ccccc12	none
COc1ccc(Nc2nc(OC)nc(OC)n2)cc1	none (no result: SR-BI DiI inh, SR-BI DiI-HDL act)
CCc1cc2cc3c(cc2nc1SCC(=O)Nc1c[nH]c(=O)[nH]c1=O)OCO3	dFosB act-1 70 (no result: SR-BI DiI inh, SR-BI DiI-HDL act) | dFosB act-2 inactive
Cc1ccccc1NC(=O)c1ccc(F)c(S(=O)(=O)N2CCN(c3ccccn3)CC2)c1	dFosB act-1 19 | dFosB act-2 inactive
COc1cc2c3nnc(-c4ccccc4)c-3cn(Cc3ccc(F)cc3)c2cc1OC	dFosB act-1 22 | dFosB act-2 inactive
COc1ccc(N2CCN(C3CCCN(C(=O)CCN4CCCCO4)C3)CC2)cc1 (stereo not drawn)	none
O=C(Cn1cnc2sc3c(c2c1=O)CCCC3)NCC(=O)Nc1ccc(F)cc1F	dFosB act-1 36 | dFosB act-2 inactive
O=C(Nc1ccc(Cl)cc1)c1ccc(OC2CSC2)cc1	dFosB act-1 21 | dFosB act-2 inactive
COc1cc(OC)cc(C(=O)N=c2sc3ccccc3n2C)c1	none
CCn1c(C)c(C2=CCN(S(=O)(=O)c3ccccc3)CC2)c2ccccc21	dFosB act-1 31 | dFosB act-2 inactive
COc1ccc(S(=O)(=O)N2CCCCC2)cc1NC(=O)c1ccc(CS(C)(=O)=O)cc1	none
COCCCC1CCN(C(=O)c2cc(COc3cc(C)ccc3C)on2)CC1	none (no result: CDK5 inh)
O=C(NCCc1c[nH]c2ccccc12)C(=O)NCC1OCCN1S(=O)(=O)c1ccccc1 (stereo not drawn)	none
COc1ccc(/C=N/NC(=O)c2ccc(CSc3nc(C)cc(C)n3)cc2)cc1O	none
COc1ccc(N2CCN(c3oc(COc4ccc(Cl)cc4Cl)nc3C#N)CC2)cc1	none
COc1ccccc1/C=C/C(=O)NC(=S)Nc1ccc(S(=O)(=O)N(C)c2ccccc2)cc1	dFosB act-1 24 | dFosB act-2 inactive
Cc1sc(NC(=O)Cn2c(=O)oc3ccccc32)nc1-c1ccc(Cl)cc1	dFosB act-1 40 | dFosB act-2 inactive
CCOc1ccc(-c2cc(NC(=O)Cn3ncc4c3-c3ccccc3OC4)on2)cc1OCC	dFosB act-1 39 | dFosB act-2 inactive
Cc1cc(=O)n2[nH]c(SCc3ccccc3Cl)nc2n1	none
O=C(CNC(=O)c1ccc(Br)o1)NNC(=O)c1ccccc1F	none
COc1cc2c(cc1OC)C(c1ccc(-c3ccc(Cl)cc3Cl)o1)=NCC2	dFosB act-1 34 | dFosB act-2 inactive
O=C(NC(=S)NCc1ccccc1)c1ccccc1[N+](=O)[O-]	none
COc1cccc(C(=O)Nc2nnc(SCC(=O)NC3CCCC3)s2)c1	dFosB act-1 22 | dFosB act-2 inactive
COc1ccccc1NC(=O)Nc1nc(CC(=O)Nc2ccc(F)c(F)c2)cs1	dFosB act-1 inconclusive
COCCNc1ccc(S(=O)(=O)N2CCCC2)cn1	none
O=C(CSc1nnc(NC(=O)c2cccc(F)c2)s1)NC1CCCC1	dFosB act-1 60 (no result: SR-BI DiI inh, SR-BI DiI-HDL act) | dFosB act-2 inactive
COc1ccc(C(=O)NCc2cn3c(C)csc3n2)cc1OC	none
CCOc1ccc(-n2nnnc2SCC(=O)Nc2ccc(NC(C)=O)cc2)cc1	dFosB act-1 19 | dFosB act-2 inactive
O=C(CC1S/C(=N/N=C/c2c[nH]c3ccc(OCc4ccccc4)cc23)NC1=O)Nc1ccccc1 (stereo not drawn)	dFosB act-1 32 | dFosB act-2 inactive
S=c1nc(NCc2cccc(Cl)c2)c2ccccc2[nH]1	dFosB act-1 45 | dFosB act-2 inactive
O=C1COc2ccc(C(=O)CSc3nc4ccccc4c(=O)n3-c3ccc(Cl)c(Cl)c3)cc2N1	dFosB act-1 56 | dFosB act-2 inactive
CCN1CCN(CCCNC(=O)c2ccc3c(c2)NC(=O)/C(=C\c2cccc(C)c2)S3)CC1	none
O=C(CNC(=O)c1cccs1)N=Nc1c(O)[nH]c2ccc(Br)cc12	none
CN(C)c1nc(NCc2ccccc2)nc(N/N=C/c2ccc3c(c2)OCO3)n1	dFosB act-1 58 | dFosB act-2 inactive
O=C(Cn1cc(C(F)(F)F)cc(Cl)c1=O)NCc1ccc(Cl)cc1Cl	dFosB act-1 46 | dFosB act-2 inactive
C[C@H](NC(=O)[C@H](Cc1ccccc1)NC(=O)c1cc2cc(Cl)ccc2n1C)C(=O)O	none
CCC(=O)C1CCCN(C(=O)c2cccc(OC3CCN(S(C)(=O)=O)CC3)c2)C1 (stereo not drawn)	none
CSc1ccccc1NC(=O)Nc1cccc(Cl)c1Cl	dFosB act-1 26 | dFosB act-2 inactive
CC1Sc2ccc(S(=O)(=O)N3CCC(C(=O)Nc4ccc(Cl)cc4)CC3)cc2NC1=O (stereo not drawn)	none
CCOc1ccc(NS(=O)(=O)c2ccc(C(=O)NCC(c3ccc(OC)cc3)N3CCCC3)cc2)cc1 (stereo not drawn)	dFosB act-1 24 | dFosB act-2 inactive
COc1ccc(-n2nnnc2CNC(=O)c2ccc3c(c2)OCO3)cc1	none
COc1cc(C(=O)Oc2cccnc2)cc(OC)c1OC	none
Cc1ccccc1NC(=O)Cc1nnc(NC(=O)Nc2ccccc2F)s1	dFosB act-1 52 | dFosB act-2 inactive
CCc1ccc(-n2c(SCC(=O)c3ccc4c(c3)NC(=O)CO4)nc3ccccc3c2=O)cc1	none
Cc1c(NC(=O)c2cnn3c(C(F)(F)F)cc(-c4ccco4)nc23)c(=O)n(-c2ccccc2)n1C	none
COC(=O)Nc1nnc(CC(=O)Nc2ccccc2C)s1	none
O=C(Nc1ccc(-c2nc3ccccc3[nH]2)cc1)c1ccc(N2C(=O)CCC2=O)cc1	dFosB act-1 25 | dFosB act-2 inactive
O=C(/C=C/c1ccccc1Cl)Nc1ccc2c(c1)C(=O)NC2=O	dFosB act-1 20 | dFosB act-2 inactive
